{
  "source": "ChEMBL document CHEMBL3045498",
  "about": "“Antifeedant and larvicidal activities of Rhein isolated from the flowers of Cassia fistula L” (2011)",
  "assay_type_in_all_cases": "functional",
  "key": {"[1]": {"test_system": "Helicoverpa armigera", "assay": "Larvicidal activity against Helicoverpa armigera fed on compound-treated cotton leaf assessed as mortality at 1000 ppm after 96 hr relative to control", "summary_of_the_method": "(§1)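 Larvae were fed 24 h on leaf discs treated with compound at several concentrations, then kept on untreated fresh leaves. Diet was replaced every 24 h, and larval mortality was scored 96 h after treatment.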"}, "[2]": {"test_system": "Spodoptera litura", "assay": "Larvicidal activity against Spodoptera litura fed on compound-treated castor leaf assessed as mortality at 250 ppm after 96 hr relative to control", "summary_of_the_method": "as §1"}, "[3]": {"test_system": "Helicoverpa armigera", "assay": "Larvicidal activity against Helicoverpa armigera fed on compound-treated cotton leaf assessed as mortality after 96 hr relative to control", "summary_of_the_method": "as §1"}, "[4]": {"test_system": "Helicoverpa armigera", "assay": "Larvicidal activity against Helicoverpa armigera fed on compound-treated cotton leaf assessed as mortality at 125 ppm after 96 hr relative to control", "summary_of_the_method": "as §1"}, "[5]": {"test_system": "Helicoverpa armigera", "assay": "Antifeedant activity against pre-starved fourth-instar larva of Helicoverpa armigera fed on compound-treated cotton leaf assessed as antifeedant index at 500 ppm after 24 hr by leaf disk no choice method"}, "[6]": {"test_system": "Spodoptera litura", "assay": "Antifeedant activity against pre-starved fourth-instar larva of Spodoptera litura fed on compound-treated castor leaf assessed as antifeedant index at 1000 ppm after 24 hr by leaf disc no choice method"}, "[7]": {"test_system": "Spodoptera litura", "assay": "Antifeedant activity against pre-starved fourth instar larva of Spodoptera litura fed on compound-treated castor leaf assessed as antifeedant index at 125 ppm after 24 hr by leaf disc no choice method"}, "[8]": {"test_system": "Helicoverpa armigera", "assay": "Antifeedant activity against pre-starved fourth-instar larva of Helicoverpa armigera fed on compound-treated cotton leaf assessed as antifeedant index at 125 ppm after 24 hr by leaf disk no choice method"}, "[9]": {"test_system": "Helicoverpa armigera", "assay": "Antifeedant activity against pre-starved fourth-instar larva of Helicoverpa armigera fed on compound-treated cotton leaf assessed as antifeedant index at 250 ppm after 24 hr by leaf disk no choice method"}, "[10]": {"test_system": "Helicoverpa armigera", "assay": "Larvicidal activity against Helicoverpa armigera fed on compound-treated cotton leaf assessed as mortality at 500 ppm after 96 hr relative to control", "summary_of_the_method": "as §1"}, "[11]": {"test_system": "Spodoptera litura", "assay": "Antifeedant activity against pre-starved fourth-instar larva of Spodoptera litura fed on compound-treated castor leaf assessed as antifeedant index at 250 ppm after 24 hr by leaf disc no choice method"}, "[12]": {"test_system": "Spodoptera litura", "assay": "Larvicidal activity against Spodoptera litura fed on compound-treated castor leaf assessed as mortality at 500 ppm after 96 hr relative to control", "summary_of_the_method": "as §1"}, "[13]": {"test_system": "Spodoptera litura", "assay": "Larvicidal activity against Spodoptera litura fed on compound-treated castor leaf assessed as mortality after 96 hr relative to control", "summary_of_the_method": "as §1"}, "[14]": {"test_system": "Spodoptera litura", "assay": "Larvicidal activity against Spodoptera litura fed on compound-treated castor leaf assessed as mortality at 1000 ppm after 96 hr relative to control", "summary_of_the_method": "as §1"}, "[15]": {"test_system": "Spodoptera litura", "assay": "Larvicidal activity against Spodoptera litura fed on compound-treated castor leaf assessed as mortality at 125 ppm after 96 hr relative to control", "summary_of_the_method": "as §1"}, "[16]": {"test_system": "Helicoverpa armigera", "assay": "Antifeedant activity against pre-starved fourth-instar larva of Helicoverpa armigera fed on compound-treated cotton leaf assessed as antifeedant index at 1000 ppm after 24 hr by leaf disk no choice method"}, "[17]": {"test_system": "Spodoptera litura", "assay": "Antifeedant activity against pre-starved fourth-instar larva of Spodoptera litura fed on compound-treated castor leaf assessed as antifeedant index at 500 ppm after 24 hr by leaf disc no choice method"}, "[18]": {"test_system": "Helicoverpa armigera", "assay": "Larvicidal activity against Helicoverpa armigera fed on compound-treated cotton leaf assessed as mortality at 250 ppm after 96 hr relative to control", "summary_of_the_method": "as §1"}},
  "data": [
    {"smiles": "C/C=C(\\C)C(=O)O[C@H]1C[C@@H](OC(C)=O)[C@@]2(C(=O)OC)CO[C@H]3[C@@H](O)[C@@](C)([C@]45O[C@@]4(C)[C@@H]4C[C@H]5O[C@@H]5OC=C[C@@]54O)[C@H]4[C@]1(CO[C@]4(O)C(=O)OC)[C@@H]32", "note": "[AZADIRACHTIN A]", "values": [
      {"measurement": "mortality at 1000 ppm", "setting": "[1]", "value": 100, "unit": "%"},
      {"measurement": "mortality at 250 ppm", "setting": "[2]", "value": 73.8, "unit": "%"},
      {"measurement": "LC50", "setting": "[3]", "value": 186, "unit": "µg/mL"},
      {"measurement": "mortality at 125 ppm", "setting": "[4]", "value": 38.8, "unit": "%"},
      {"measurement": "AFI", "setting": "[5]", "value": 75.88, "unit": "%"},
      {"measurement": "AFI", "setting": "[6]", "value": 88.02, "unit": "%"},
      {"measurement": "AFI", "setting": "[7]", "value": 60.12, "unit": "%"},
      {"measurement": "AFI", "setting": "[8]", "value": 53.5, "unit": "%"},
      {"measurement": "AFI", "setting": "[9]", "value": 64.13, "unit": "%"},
      {"measurement": "mortality at 500 ppm", "setting": "[10]", "value": 95, "unit": "%"},
      {"measurement": "AFI", "setting": "[11]", "value": 70.08, "unit": "%"},
      {"measurement": "mortality at 500 ppm", "setting": "[12]", "value": 100, "unit": "%"},
      {"measurement": "LC50", "setting": "[13]", "value": 128, "unit": "µg/mL"},
      {"measurement": "mortality at 1000 ppm", "setting": "[14]", "value": 100, "unit": "%"},
      {"measurement": "mortality at 125 ppm", "setting": "[15]", "value": 52.5, "unit": "%"},
      {"measurement": "AFI", "setting": "[16]", "value": 86.47, "unit": "%"},
      {"measurement": "AFI", "setting": "[17]", "value": 78.66, "unit": "%"},
      {"measurement": "mortality at 250 ppm", "setting": "[18]", "value": 61.2, "unit": "%"}
    ]},
    {"smiles": "O=C(O)c1cc(O)c2c(c1)C(=O)c1cccc(O)c1C2=O", "note": "[RHEIN]", "values": [
      {"measurement": "mortality at 1000 ppm", "setting": "[1]", "value": 67.5, "unit": "%"},
      {"measurement": "mortality at 250 ppm", "setting": "[2]", "value": 15, "unit": "%"},
      {"measurement": "LC50", "setting": "[3]", "value": 606, "unit": "µg/mL"},
      {"measurement": "mortality at 125 ppm", "setting": "[4]", "value": 22.5, "unit": "%"},
      {"measurement": "AFI", "setting": "[5]", "value": 59.98, "unit": "%"},
      {"measurement": "AFI", "setting": "[6]", "value": 56.79, "unit": "%"},
      {"measurement": "AFI", "setting": "[7]", "value": 27.28, "unit": "%"},
      {"measurement": "AFI", "setting": "[8]", "value": 47.82, "unit": "%"},
      {"measurement": "AFI", "setting": "[9]", "value": 55.06, "unit": "%"},
      {"measurement": "mortality at 500 ppm", "setting": "[10]", "value": 50, "unit": "%"},
      {"measurement": "AFI", "setting": "[11]", "value": 33.05, "unit": "%"},
      {"measurement": "mortality at 500 ppm", "setting": "[12]", "value": 21.2, "unit": "%"},
      {"measurement": "LC50", "setting": "[13]", "value": 1190, "unit": "µg/mL"},
      {"measurement": "mortality at 1000 ppm", "setting": "[14]", "value": 36.2, "unit": "%"},
      {"measurement": "mortality at 125 ppm", "setting": "[15]", "value": 0, "unit": "%"},
      {"measurement": "AFI", "setting": "[16]", "value": 76.13, "unit": "%"},
      {"measurement": "AFI", "setting": "[17]", "value": 40.85, "unit": "%"},
      {"measurement": "mortality at 250 ppm", "setting": "[18]", "value": 32.5, "unit": "%"}
    ]}
  ]
}
